How the values were obtained:
CRK SH2 domain = CRK SH2 domain (Homo sapiens, UniProt P46108); test: FP saturation binding; details: result in words
Outline: (§1)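 Multi-SH2 genes were used as tandem proteins that kept the linker residues. Automated high-throughput FP saturation binding was run against 178 synthetic phosphopeptides from RTK, GAB1 and androgen receptor tyrosine sites. Millipolarization readings were fitted to P_obs = Pmax·[Protein]/(K_D+[Protein]) by least squares regression to give K_D.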

RASA1 SH2 domains = target: T1, RASA1 SH2 domains (Homo sapiens, UniProt P20936); test: FP saturation binding, construct not stated; details: result in words
T1 sequence (P20936 181-441 limits assumed): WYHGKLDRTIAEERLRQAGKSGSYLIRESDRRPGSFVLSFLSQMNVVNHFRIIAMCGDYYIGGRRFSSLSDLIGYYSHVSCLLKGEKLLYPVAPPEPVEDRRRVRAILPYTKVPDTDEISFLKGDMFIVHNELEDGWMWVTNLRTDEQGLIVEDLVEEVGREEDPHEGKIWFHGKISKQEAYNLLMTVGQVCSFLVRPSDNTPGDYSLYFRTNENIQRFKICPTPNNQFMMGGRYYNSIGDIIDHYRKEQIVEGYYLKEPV
Outline: as §1

PLCG1 SH2 domains = target: T2, PLCG1 SH2 domains (Homo sapiens, UniProt P19174); test: FP saturation binding, construct not stated; details: result in words
T2 sequence (P19174 550-756 limits assumed): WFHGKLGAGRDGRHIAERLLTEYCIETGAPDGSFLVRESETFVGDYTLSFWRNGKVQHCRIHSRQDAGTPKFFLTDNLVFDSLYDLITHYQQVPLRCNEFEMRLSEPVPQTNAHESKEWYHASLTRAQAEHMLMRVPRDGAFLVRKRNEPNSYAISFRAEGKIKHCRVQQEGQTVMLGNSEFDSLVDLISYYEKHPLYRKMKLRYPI
Outline: as §1

[1] = tested on: c-Src family kinase SH2 domains; test: FP saturation binding, domain family; set-up: species or system human; details: result in words
Outline: as §1

SHC1 SH2 domain = target: T3, SHC1 SH2 domain (Homo sapiens, UniProt P29353); test: FP saturation binding; details: result in words
T3 sequence (P29353 488-579 limits assumed): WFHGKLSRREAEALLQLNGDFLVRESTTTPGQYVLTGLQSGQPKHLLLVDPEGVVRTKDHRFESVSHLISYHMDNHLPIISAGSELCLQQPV
Outline: (§2)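 Tandem SH2 proteins were kept with their linkers. Synthetic phosphotyrosine peptides were run in automated high-throughput FP saturation binding. Millipolarization was fitted to Pobs = Pmax·[Protein]/(KD+[Protein]) by least squares to give KD per protein/peptide pair.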

PIK3R1 SH2 domains = PIK3R1 SH2 domains (Homo sapiens, UniProt P27986); test: FP saturation binding, construct not stated; details: result in words
Sequence of PIK3R1 SH2 domains (P27986 2-724): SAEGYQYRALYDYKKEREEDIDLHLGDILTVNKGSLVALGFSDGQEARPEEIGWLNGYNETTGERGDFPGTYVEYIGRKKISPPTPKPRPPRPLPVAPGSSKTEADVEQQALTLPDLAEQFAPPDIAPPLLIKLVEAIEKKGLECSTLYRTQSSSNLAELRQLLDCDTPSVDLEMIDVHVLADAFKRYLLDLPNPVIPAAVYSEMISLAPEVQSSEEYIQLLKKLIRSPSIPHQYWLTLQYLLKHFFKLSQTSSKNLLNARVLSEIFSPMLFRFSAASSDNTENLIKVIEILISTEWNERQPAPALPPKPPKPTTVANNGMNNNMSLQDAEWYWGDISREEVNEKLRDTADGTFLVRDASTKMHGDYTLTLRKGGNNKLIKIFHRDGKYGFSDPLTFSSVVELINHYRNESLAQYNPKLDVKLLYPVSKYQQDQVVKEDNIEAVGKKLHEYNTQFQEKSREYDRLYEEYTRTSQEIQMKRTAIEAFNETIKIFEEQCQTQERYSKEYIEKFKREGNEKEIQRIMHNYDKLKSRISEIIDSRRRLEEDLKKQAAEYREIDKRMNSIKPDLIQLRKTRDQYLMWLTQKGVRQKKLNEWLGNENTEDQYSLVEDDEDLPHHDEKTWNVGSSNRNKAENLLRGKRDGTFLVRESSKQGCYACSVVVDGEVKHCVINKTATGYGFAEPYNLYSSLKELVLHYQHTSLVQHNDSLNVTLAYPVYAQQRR
Outline: as §1

PIK3R3 SH2 domains = test: FP saturation binding, construct not stated; set-up: species or system human; details: result in words
Outline: as §1

SH2D1B SH2 domain = target: T4, SH2D1B SH2 domain (Homo sapiens, UniProt O14796); test: FP saturation binding; details: result in words
T4 sequence (O14796 5-101 limits assumed): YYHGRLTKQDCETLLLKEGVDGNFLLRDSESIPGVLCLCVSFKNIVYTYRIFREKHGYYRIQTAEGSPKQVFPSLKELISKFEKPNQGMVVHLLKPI
Outline: as §1

Shp2/PTPN11 SH2 domain = target: T5, Shp2/PTPN11 SH2 domain (Homo sapiens, UniProt Q06124); test: FP saturation binding, construct not stated; details: result in words
T5 sequence (Q06124 2-593): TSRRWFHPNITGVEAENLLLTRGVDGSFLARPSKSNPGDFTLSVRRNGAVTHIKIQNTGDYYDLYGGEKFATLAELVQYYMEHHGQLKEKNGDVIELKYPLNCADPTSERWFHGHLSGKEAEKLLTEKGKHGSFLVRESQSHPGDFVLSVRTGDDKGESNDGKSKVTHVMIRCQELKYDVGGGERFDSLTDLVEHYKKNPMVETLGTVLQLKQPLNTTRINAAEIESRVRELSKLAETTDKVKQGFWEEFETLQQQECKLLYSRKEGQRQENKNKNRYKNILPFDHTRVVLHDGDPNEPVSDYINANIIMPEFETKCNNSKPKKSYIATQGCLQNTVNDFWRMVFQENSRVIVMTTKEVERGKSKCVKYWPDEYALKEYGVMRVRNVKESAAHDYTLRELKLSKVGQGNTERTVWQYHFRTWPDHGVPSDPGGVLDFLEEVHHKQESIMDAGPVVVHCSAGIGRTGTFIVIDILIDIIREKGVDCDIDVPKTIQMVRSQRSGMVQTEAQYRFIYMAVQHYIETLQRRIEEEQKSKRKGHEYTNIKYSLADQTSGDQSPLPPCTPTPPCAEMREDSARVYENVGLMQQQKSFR
Outline: as §1

[2] = tested on: PIK3R-derived SH2 domains; test: FP saturation binding, domain family; set-up: species or system human; details: FP, result in words
Outline: as §1

PLCG2 SH2 domains = target: T6, PLCG2 SH2 domains (Homo sapiens, UniProt P16885); test: FP saturation binding, construct not stated; details: result in words
T6 sequence (P16885 532-735 limits assumed): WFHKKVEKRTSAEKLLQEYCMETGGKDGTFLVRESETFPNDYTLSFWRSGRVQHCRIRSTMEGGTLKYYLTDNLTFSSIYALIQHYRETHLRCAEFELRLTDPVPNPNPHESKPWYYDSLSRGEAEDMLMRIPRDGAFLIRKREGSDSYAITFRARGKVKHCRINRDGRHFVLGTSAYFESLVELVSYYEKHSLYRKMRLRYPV
Outline: as §1

[3] = target: T7, SHC1 PTB domain (SHC1.PTB) (Homo sapiens, UniProt P29353); test: FP saturation binding; details: result in words
T7 sequence (P29353 156-339 limits assumed): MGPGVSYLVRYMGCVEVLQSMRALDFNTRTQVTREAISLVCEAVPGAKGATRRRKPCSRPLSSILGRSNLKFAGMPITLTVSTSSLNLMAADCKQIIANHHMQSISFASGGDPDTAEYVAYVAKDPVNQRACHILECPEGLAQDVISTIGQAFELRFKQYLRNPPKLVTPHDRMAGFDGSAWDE
Outline: as §1

CRKL SH2 domain = CRKL SH2 domain (Homo sapiens, UniProt P46109); test: FP saturation binding; details: result in words
Sequence of CRKL SH2 domain (P46109 14-102 limits assumed): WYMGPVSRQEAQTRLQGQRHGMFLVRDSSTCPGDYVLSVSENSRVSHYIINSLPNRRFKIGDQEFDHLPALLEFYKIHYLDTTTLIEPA
Outline: as §1

GRAP2 SH2 domain = GRAP2 SH2 domain (Homo sapiens, UniProt O75791); test: FP saturation binding; details: result in words
Sequence of GRAP2 SH2 domain (O75791 58-149 limits assumed): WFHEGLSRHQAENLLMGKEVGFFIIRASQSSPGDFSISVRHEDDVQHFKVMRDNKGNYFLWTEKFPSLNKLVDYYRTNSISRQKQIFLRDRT
Outline: as §2

GRB2 SH2 domain = GRB2 SH2 domain (Homo sapiens, UniProt P62993); test: FP saturation binding; details: result in words
Sequence of GRB2 SH2 domain (P62993 60-152 limits assumed): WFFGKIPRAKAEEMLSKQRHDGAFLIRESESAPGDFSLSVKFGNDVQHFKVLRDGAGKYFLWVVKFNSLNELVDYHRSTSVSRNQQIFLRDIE
Outline: as §2

Sequence of CRK SH2 domain (P46108 13-118 limits assumed): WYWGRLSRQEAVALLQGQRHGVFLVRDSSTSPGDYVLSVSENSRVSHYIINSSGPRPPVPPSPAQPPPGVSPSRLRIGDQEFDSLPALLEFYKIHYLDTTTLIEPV

Row | Substance | recruitment of CRK SH2 domain (CRK SH2 domain) | recruitment of PLCG1 SH2 domains (PLCG1 SH2 domains) | recruitment of c-Src family kinase SH2 domains [1] | interaction with SHC1 SH2 domain (SHC1 SH2 domain) | also measured
1 | VITEXCCYGDLLd [c-Kit Tyr(P)-672] | recruited | – | recruited | – | –
2 | LPPPXQLINVPPd [GAB1 Tyr(P)-162] | – | – | – | unable to detect | –
3 | LDENXVPMNPNSd [GAB1 Tyr(P)-447] | – | – | – | – | recruitment of PIK3R1 (PIK3R1 SH2 domains): confirmed; recruitment of PIK3R3 (PIK3R3 SH2 domains): high affinity
4 | ERVDXVVVDQQKd [GAB1 Tyr(P)-689] | – | able to recruit | able to recruit | interactions were identified | recruitment of SH2D1B SH2 domain (SH2D1B SH2 domain): able to recruit; recruitment of Shp2/PTPN11 SH2 domain (Shp2/PTPN11 SH2 domain): unable to recruit; recruitment of PIK3R (PI3KR) SH2 domains [2]: able to recruit
5 | SEENXVPMNPNLd [GAB1 Tyr(P)-627] | – | – | – | interactions were identified | recruitment of PIK3R1 (PIK3R1 SH2 domains): confirmed; recruitment of PIK3R3 (PIK3R3 SH2 domains): high affinity
6 | EYCCXGDLLNFLd [c-Kit Tyr(P)-675] | recruited | – | recruited | – | –
7 | FENSXIFDINTId [GAB1 Tyr(P)-83] | – | – | – | interactions were identified | interaction with SHC1 PTB domain [3]: interactions were observed
8 | SQDCXDIPRAFPd [GAB1 Tyr(P)-406] | no CRK SH2 domain interactions | confirmed | – | – | recruitment of CRKL SH2 domain (CRKL SH2 domain): CRKL SH2 domain interactions
9 | EAALXKNLLHSKd [c-Kit Tyr(P)-703] | – | – | – | – | recruitment of GRAP2 SH2 domain (GRAP2 SH2 domain): detectably recruited; recruitment of GRB2 SH2 domain (GRB2 SH2 domain): detectably recruited
10 | DRIFXLVADSEEd [GAB1 Tyr(P)-95] | CRK SH2 domain recruitment | – | – | interactions were identified | –
11 | VKPIXFHTQ [AR Tyr(P)-915] | – | recruitment sites | – | – | recruitment of PLCG2 SH2 domains (PLCG2 SH2 domains): recruitment sites

Now from value to substance, other results behind:

Row | recruitment of CRK SH2 domain (CRK SH2 domain) | recruitment of PLCG1 SH2 domains (PLCG1 SH2 domains) | recruitment of c-Src family kinase SH2 domains [1] | interaction with SHC1 SH2 domain (SHC1 SH2 domain) | Substance | also measured
12 | no CRK SH2 domain interactions | confirmed | – | – | VSISXDIPPTPGd [GAB1 Tyr(P)-307] | recruitment of RASA1 SH2 domains (RASA1 SH2 domains): confirmed
13 | – | – | recruited | – | NNYVXIDPTQLPd [c-Kit Tyr(P)-570] | –
14 | – | recruitment sites | – | – | PIDYXFPPQKTCd [AR Tyr(P)-553] | recruitment of PLCG2 SH2 domains (PLCG2 SH2 domains): recruitment sites; recruitment of PIK3R (PI3KR) SH2 domains [2]: relatively high affinity
15 | – | – | recruited | – | PAEMXDIMKTCWd [c-Kit Tyr(P)-900] | –

Source: article PMC4083110 (Molecular & Cellular Proteomics : MCP, 2014)
